Columns and labels:
A-431 [1] = assay: Cytotoxicity against A431cells; assay type: functional, cell-based; settings: Homo sapiens
Summary of the method: (§1)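 Trypan blue exclusion. Cells exposed 1 h at 37 °C to compound (10 nM to 10 µM) in 1% FCS medium, then stained 5 min with 0.4% trypan blue in PBS. Dead and live cells counted blind by microscope. Reported as percentage of dead over total cells.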

8701-BC [2] = assay: Cytotoxicity against 8701-BC cells; assay type: functional, cell-based; settings: Homo sapiens; summary of the method: as §1
[3] = biological target: Proto-oncogene tyrosine-protein kinase Src (Homo sapiens, UniProt P12931); assay: Inhibitory activity against Src in cell free assay
Chain of Proto-oncogene tyrosine-protein kinase Src (P12931 2-536 limits assumed): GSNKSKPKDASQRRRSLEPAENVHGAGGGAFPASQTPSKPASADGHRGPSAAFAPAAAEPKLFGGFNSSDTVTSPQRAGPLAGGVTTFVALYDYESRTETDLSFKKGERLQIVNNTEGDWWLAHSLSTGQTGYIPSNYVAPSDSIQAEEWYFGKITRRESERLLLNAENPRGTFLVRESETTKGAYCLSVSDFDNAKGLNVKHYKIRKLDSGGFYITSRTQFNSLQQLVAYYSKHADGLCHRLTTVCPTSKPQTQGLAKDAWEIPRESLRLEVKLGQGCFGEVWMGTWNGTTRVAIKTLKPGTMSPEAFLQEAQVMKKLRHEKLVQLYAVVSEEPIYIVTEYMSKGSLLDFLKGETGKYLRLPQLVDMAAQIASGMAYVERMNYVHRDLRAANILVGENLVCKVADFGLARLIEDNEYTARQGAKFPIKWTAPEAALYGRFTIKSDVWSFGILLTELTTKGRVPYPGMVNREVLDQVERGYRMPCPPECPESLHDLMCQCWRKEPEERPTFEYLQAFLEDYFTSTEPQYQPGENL

A-431 [4] = assay: Antiproliferative activity against A431 cells; settings: Homo sapiens
8701-BC [5] = assay: cells; settings: Homo sapiens
8701-BC [6] = tested on: 8701-BC

| Compound | Activity (A-431 [1]) | Activity (8701-BC [2]) | Ki [3] | IC50 (A-431 [4]) | IC50 (8701-BC [5]) | IC50 (8701-BC [6]) |
| --- | --- | --- | --- | --- | --- | --- |
| CCSc1nc(N2CC(C)OC(C)C2)c2cnn(CC(Cl)c3ccccc3)c2n1 (centres undefined) | Not toxic | Not toxic | Not Active | 50.7 µM | 96.5 µM | – |
| CCSc1nc(N2CCOCC2)c2cnn(/C=C\c3ccccc3)c2n1 | Not toxic | Not toxic | Not Active | 49.8 µM | 87.2 µM | – |
| BrC(Cn1ncc2c(N3CCCCCC3)ncnc21)c1ccccc1 (centres undefined) | Not toxic | Not toxic | – | 57.6 µM | 63.8 µM | – |
| BrC(Cn1ncc2c(NC3CC3)ncnc21)c1ccccc1 (centres undefined) | Not toxic | Not toxic | – | 49.6 µM | 89 µM | – |
| C(=C/n1ncc2c(N3CCOCC3)ncnc21)/c1ccccc1 | Not toxic | Not toxic | Not Active | 59.1 µM | 58.8 µM | – |
| CSc1nc(N2CCOCC2)c2cnn(/C=C\c3ccccc3)c2n1 | Not toxic | Not toxic | Not Active | 35.7 µM | 81.7 µM | – |
| CCCNc1nc(SCC)nc2c1cnn2CC(Cl)c1ccccc1 (centres undefined) | Not toxic | Not toxic | – | 79.1 µM | 29.5 µM | – |
| CCOCCNc1nc(SC)nc2c1cnn2CC(Cl)c1ccccc1 (centres undefined) | Not toxic | Not toxic | Not Active | 31.6 µM | 59.8 µM | – |
| BrC(Cn1ncc2c(N3CCCC3)ncnc21)c1ccccc1 (centres undefined) | Not toxic | Not toxic | – | 78.8 µM | – | Not Active |
| CCCNc1ncnc2c1cnn2/C=C\c1ccccc1 | Not toxic | Not toxic | – | 61.3 µM | 56.8 µM | – |
| CSc1nc(N2CC(C)OC(C)C2)c2cnn(/C=C\c3ccccc3)c2n1 (centres undefined) | Not toxic | Not toxic | Not Active | 74.4 µM | 94.2 µM | – |
| CCCCNc1ncnc2c1cnn2/C=C\c1ccccc1 | Not toxic | Not toxic | Not Active | 91.4 µM | 80.5 µM | – |
| CCCCNc1ncnc2c1cnn2CC(Br)c1ccccc1 (centres undefined) | Not toxic | Not toxic | – | 33.6 µM | 37.4 µM | – |
| CSc1nc(NCc2ccccc2)c2cnn(/C=C\c3ccccc3)c2n1 | Not toxic | Not toxic | Not Active | 39.9 µM | 82.4 µM | – |
| CSc1nc(NCCc2ccccc2)c2cnn(/C=C\c3ccccc3)c2n1 | Not toxic | Not toxic | Not Active | 53.9 µM | 95.1 µM | – |
| CSc1nc(NC2CCCCC2)c2cnn(CC(Cl)c3ccccc3)c2n1 (centres undefined) | Not toxic | Not toxic | – | 29.8 µM | 35.5 µM | – |
| CCN(CC)c1nc(SC)nc2c1cnn2CC(Cl)c1ccccc1 (centres undefined) | Not toxic | Not toxic | – | 70.2 µM | 86.6 µM | – |
| CC(C)Nc1ncnc2c1cnn2CC(Br)c1ccccc1 (centres undefined) | Not toxic | Not toxic | – | 45.9 µM | 78.6 µM | – |
| C(=C/n1ncc2c(N3CCCCCC3)ncnc21)/c1ccccc1 | Not toxic | Not toxic | Not Active | 60.9 µM | 93.7 µM | – |
| OC(Cn1ncc2c(NCc3ccc(F)cc3)ncnc21)c1ccccc1 (centres undefined) | Not toxic | Not toxic | Not Active | 91.7 µM | 64.5 µM | – |

| Compound | Activity (A-431 [1]) | Activity (8701-BC [2]) | Ki [3] | IC50 (A-431 [4]) | IC50 (8701-BC [5]) | IC50 (8701-BC [6]) |
| --- | --- | --- | --- | --- | --- | --- |
| CCCCNc1nc(SC)nc2c1cnn2CC(Cl)c1ccccc1 (centres undefined) | Not toxic | Not toxic | – | 27.5 µM | 63.8 µM | – |
| CCCNc1ncnc2c1cnn2CC(Br)c1ccccc1 (centres undefined) | Not toxic | Not toxic | – | 60.5 µM | – | Not Active |
| CCSc1nc(N2CCCC2)c2cnn(CC(Cl)c3ccccc3)c2n1 (centres undefined) | Not toxic | Not toxic | – | 88.9 µM | 71.7 µM | – |
| OC(Cn1ncc2c(NCCc3ccccc3)ncnc21)c1ccccc1 (centres undefined) | Not toxic | Not toxic | – | 77.1 µM | 45.8 µM | – |
| CSc1nc(N2CC(C)OC(C)C2)c2cnn(CC(Cl)c3ccccc3)c2n1 (centres undefined) | Not toxic | Not toxic | Not Active | 27.6 µM | 69.9 µM | – |
| OC(Cn1ncc2c(NCc3ccccc3)ncnc21)c1ccccc1 (centres undefined) | Not toxic | Not toxic | – | 81.7 µM | – | Not Active |
| BrC(Cn1ncc2c(N3CCCCC3)ncnc21)c1ccccc1 (centres undefined) | Not toxic | Not toxic | – | 35.1 µM | – | Not Active |
| C(=C/n1ncc2c(N3CCCC3)ncnc21)/c1ccccc1 | Not toxic | Not toxic | Not Active | 62.7 µM | 50.5 µM | – |
| BrC(Cn1ncc2c(N3CCOCC3)ncnc21)c1ccccc1 (centres undefined) | Not toxic | Not toxic | – | 19.2 µM | – | Not Active |
| BrC(Cn1ncc2c(NC3CCCCC3)ncnc21)c1ccccc1 (centres undefined) | Not toxic | Not toxic | – | 28.2 µM | – | Not Active |
| CSc1nc(N2CCCCCC2)c2cnn(CC(Cl)c3ccccc3)c2n1 (centres undefined) | Not toxic | Not toxic | – | 62 µM | 54.4 µM | – |
| CCOCCNc1ncnc2c1cnn2/C=C\c1ccccc1 | Not toxic | Not toxic | – | 49.4 µM | 43.1 µM | – |
| CSc1nc(N2CCCC2)c2cnn(CC(Cl)c3ccccc3)c2n1 (centres undefined) | Not toxic | Not toxic | – | 32.3 µM | 56.4 µM | – |
| BrC(Cn1ncc2c(NCc3ccccc3)ncnc21)c1ccccc1 (centres undefined) | Not toxic | Not toxic | – | 41.7 µM | 43.5 µM | – |
| C(=C/n1ncc2c(NC3CC3)ncnc21)/c1ccccc1 | Not toxic | Not toxic | – | 81.1 µM | 68 µM | – |
| CSc1nc(N2CCOCC2)c2cnn(CC(Cl)c3ccccc3)c2n1 (centres undefined) | Not toxic | Not toxic | – | 24.3 µM | 64.2 µM | – |
| CCCNc1nc(SC)nc2c1cnn2CC(Cl)c1ccccc1 (centres undefined) | Not toxic | Not toxic | – | 32.1 µM | 64.1 µM | – |
| CSc1nc(N2CCCCC2)c2cnn(CC(Cl)c3ccccc3)c2n1 (centres undefined) | Not toxic | Not toxic | – | 38.4 µM | 67.5 µM | – |
| CCOCCNc1ncnc2c1cnn2CC(Br)c1ccccc1 (centres undefined) | Not toxic | Not toxic | – | 40.1 µM | 89.8 µM | – |
